{
  "source": "ChEMBL document CHEMBL1155808",
  "about": "“Antitumor activity of bis-indole derivatives” (J Med Chem, 2008)",
  "key": {"[1]": {"experiment": "Cytotoxicity against human melanoma cells", "assay_type": "functional", "conditions": "Melanoma cell; for CC50: read-out: pLC50 (the source's name) (converted); for TGI: read-out: pTGI (converted)"}, "[2]": {"experiment": "Cytotoxicity against human breast cancer cells", "assay_type": "functional", "conditions": "Cancer cell lines; for CC50: read-out: pLC50 (the source's name) (converted); for TGI: read-out: pTGI (converted)", "method_in_brief": "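MTT cytotoxicity assay in breast cancer cell lines; proliferation expressed as percent growth inhibition relative to vehicle-treated control cells; IC50 reported.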"}, "[3]": {"experiment": "Cytotoxicity against human ovarian cancer cells", "assay_type": "functional", "conditions": "Cancer cell lines"}, "[4]": {"experiment": "Cytotoxicity against human renal cancer cells", "assay_type": "functional", "conditions": "Cancer cell lines; for CC50: read-out: pLC50 (the source's name) (converted); for TGI: read-out: pTGI (converted)", "method_in_brief": "(§1)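 NCI 60-cell-line human tumour screen, with subpanels for leukemia, melanoma, lung, colon, kidney, ovary, breast, prostate and CNS. Compounds were dissolved in DMSO and tested at five ten-fold dilutions, highest 10^-4 M (10^-3 M for some). Endpoints were GI50, TGI and LC50, reported as negative log molar. Some compounds were assayed once, others two or three times.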"}, "[5]": {"experiment": "Cytotoxicity against human leukemia cells", "assay_type": "functional", "conditions": "Leukemia cell; for CC50: read-out: pLC50 (the source's name) (converted); for TGI: read-out: pTGI (converted)", "method_in_brief": "as §1"}, "[6]": {"experiment": "Inhibition of plasma membrane electron transport pathway in mitochondrial gene-knockout human HL60p'0 cells by WST1 reduction assay", "method_in_brief": "(§2)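 Cells at 10^5 per well in 0.1 ml pretreated 30 min with compound in DMSO (<0.1% final), then WST-1/mPMS added (final 500 µM and 20 µM); WST-1 reduction followed in real time at 450 nm; averages ± S.E.M. of four independent experiments.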"}, "[7]": {"experiment": "Cytotoxicity against human central nervous system cancer cells", "assay_type": "functional", "conditions": "Cancer cell lines; for TGI: read-out: pTGI (converted)", "method_in_brief": "as §1"}, "HEL": {"test_system": "HEL", "experiment": "Antiproliferative activity against human HEL cells after 48 hrs by MTT assay", "assay_type": "functional, cell-based"}, "[8]": {"experiment": "Inhibition of plasma membrane electron transport pathway in human HL60 cells by WST1 reduction assay", "assay_type": "cell-based", "conditions": "HL-60", "method_in_brief": "as §2"}, "Mo7e": {"test_system": "Mo7e", "experiment": "Antiproliferative activity against human Mo7e cells after 48 hrs by MTT assay", "assay_type": "functional, cell-based"}, "B1647": {"test_system": "B1647", "experiment": "Antiproliferative activity against human B1647 cells after 48 hrs by MTT assay", "assay_type": "functional, cell-based"}, "[9]": {"experiment": "Inhibition of plasma membrane electron transport pathway in human HL60 cells at 200 uM by WST1 reduction assay", "assay_type": "cell-based", "conditions": "HL-60"}, "[10]": {"experiment": "Cytotoxicity against human prostate cancer cells", "assay_type": "functional", "conditions": "Cancer cell lines", "method_in_brief": "as §1"}, "[11]": {"experiment": "Cytotoxicity against human Non-small cell lung carcinoma cells", "assay_type": "functional", "conditions": "for CC50: read-out: pLC50 (the source's name) (converted); for TGI: read-out: pTGI (converted)", "method_in_brief": "as §1"}, "[12]": {"experiment": "Cytotoxicity against human colon cancer cells", "assay_type": "functional", "conditions": "Cancer cell lines; for CC50: read-out: pLC50 (the source's name) (converted); for TGI: read-out: pTGI (converted)", "method_in_brief": "as §1"}, "[13]": {"conditions": "read-out: pLC50 (the source's name) (converted)"}},
  "note": "The source made the active and inactive calls. No cut-off for these calls is given here.",
  "data": [
    {"compound": "COc1ccc2[nH]cc(/C=c3\\[nH]c(=O)/c(=C/c4c[nH]c5ccc(OC)cc45)[nH]c3=O)c2c1", "values": [
      {"measurement": "GI50", "setting": "[1]", "result": 72.4, "unit": "µM"},
      {"measurement": "GI50", "setting": "[2]", "result": 79.4, "unit": "µM"},
      {"measurement": "GI50", "setting": "[3]", "result": 89.1, "unit": "µM"}
    ]},
    {"compound": "O=C1Nc2ccc(S(=O)(=O)O)cc2/C1=C\\c1cccc(/C=C2/C(=O)Nc3ccc(S(=O)(=O)O)cc32)n1", "values": [
      {"measurement": "GI50", "setting": "[4]", "result": 85.1, "unit": "µM"},
      {"measurement": "GI50", "setting": "[1]", "result": 95.5, "unit": "µM"},
      {"measurement": "GI50", "setting": "[5]", "result": 93.3, "unit": "µM"}
    ]},
    {"compound": "O=C1Nc2ccc(C(=O)O)cc2/C1=C\\c1cccc(/C=C2/C(=O)Nc3ccc(C(=O)O)cc32)n1", "values": [
      {"measurement": "IC50", "setting": "[6]", "result": "> 117", "unit": "µM"},
      {"measurement": "GI50", "setting": "[7]", "result": 72.4, "unit": "µM"},
      {"measurement": "TGI", "setting": "[7]", "result": 87.1, "unit": "µM"},
      {"measurement": "Activity", "setting": "HEL", "result": "Active"},
      {"measurement": "IC50", "setting": "[8]", "result": "> 117", "unit": "µM"},
      {"measurement": "GI50", "setting": "[5]", "result": 6.17, "unit": "µM"},
      {"measurement": "CC50", "setting": "[5]", "result": 34.7, "unit": "µM"},
      {"measurement": "TGI", "setting": "[5]", "result": 21.4, "unit": "µM"},
      {"measurement": "Activity", "setting": "Mo7e", "result": "Active"},
      {"measurement": "Activity", "setting": "B1647", "result": "Active"},
      {"measurement": "Activity", "setting": "[9]", "result": "inactive"}
    ]},
    {"compound": "O=C1Nc2ccc(Br)cc2/C1=C\\c1cccc(/C=C2/C(=O)Nc3ccc(Br)cc32)n1", "values": [
      {"measurement": "GI50", "setting": "[4]", "result": 7.94, "unit": "µM"},
      {"measurement": "CC50", "setting": "[4]", "result": 51.3, "unit": "µM"},
      {"measurement": "TGI", "setting": "[4]", "result": 21.9, "unit": "µM"},
      {"measurement": "GI50", "setting": "[1]", "result": 10, "unit": "µM"},
      {"measurement": "CC50", "setting": "[1]", "result": 52.5, "unit": "µM"},
      {"measurement": "TGI", "setting": "[1]", "result": 23.4, "unit": "µM"},
      {"measurement": "GI50", "setting": "[10]", "result": 6.46, "unit": "µM"},
      {"measurement": "CC50", "setting": "[10]; [13]", "result": 55, "unit": "µM"},
      {"measurement": "TGI", "setting": "[10]; read-out: pTGI (converted)", "result": 20.9, "unit": "µM"},
      {"measurement": "GI50", "setting": "[11]", "result": 11, "unit": "µM"},
      {"measurement": "CC50", "setting": "[11]", "result": 63.1, "unit": "µM"},
      {"measurement": "TGI", "setting": "[11]", "result": 28.2, "unit": "µM"},
      {"measurement": "GI50", "setting": "[7]", "result": 3.72, "unit": "µM"},
      {"measurement": "CC50", "setting": "[7]; [13]", "result": 40.7, "unit": "µM"},
      {"measurement": "TGI", "setting": "[7]", "result": 14.1, "unit": "µM"},
      {"measurement": "GI50", "setting": "[12]", "result": 10.5, "unit": "µM"},
      {"measurement": "CC50", "setting": "[12]", "result": 52.5, "unit": "µM"},
      {"measurement": "TGI", "setting": "[12]", "result": 24.5, "unit": "µM"},
      {"measurement": "GI50", "setting": "[2]", "result": 6.17, "unit": "µM"},
      {"measurement": "CC50", "setting": "[2]", "result": 53.7, "unit": "µM"},
      {"measurement": "TGI", "setting": "[2]", "result": 18.2, "unit": "µM"},
      {"measurement": "GI50", "setting": "[3]", "result": 9.77, "unit": "µM"},
      {"measurement": "CC50", "setting": "[3]; [13]", "result": 58.9, "unit": "µM"},
      {"measurement": "TGI", "setting": "[3]; read-out: pTGI (converted)", "result": 25.7, "unit": "µM"}
    ]},
    {"compound": "COc1ccc2c(c1)/C(=C\\c1cccc(/C=C3/C(=O)N(C)c4ccc(OC)cc43)n1)C(=O)N2C", "values": [
      {"measurement": "GI50", "setting": "[4]", "result": 1.51, "unit": "µM"},
      {"measurement": "CC50", "setting": "[4]", "result": 20.9, "unit": "µM"},
      {"measurement": "TGI", "setting": "[4]", "result": 5.25, "unit": "µM"},
      {"measurement": "GI50", "setting": "[1]", "result": 1.05, "unit": "µM"},
      {"measurement": "CC50", "setting": "[1]", "result": 8.91, "unit": "µM"},
      {"measurement": "TGI", "setting": "[1]", "result": 3.8, "unit": "µM"},
      {"measurement": "GI50", "setting": "[10]", "result": 2.09, "unit": "µM"},
      {"measurement": "GI50", "setting": "[11]", "result": 2.45, "unit": "µM"},
      {"measurement": "CC50", "setting": "[11]", "result": 74.1, "unit": "µM"},
      {"measurement": "TGI", "setting": "[11]", "result": 19.1, "unit": "µM"},
      {"measurement": "GI50", "setting": "[7]", "result": 3.24, "unit": "µM"},
      {"measurement": "TGI", "setting": "[7]", "result": 14.8, "unit": "µM"},
      {"measurement": "GI50", "setting": "[12]", "result": 1.45, "unit": "µM"},
      {"measurement": "CC50", "setting": "[12]", "result": 11.7, "unit": "µM"},
      {"measurement": "TGI", "setting": "[12]", "result": 3.39, "unit": "µM"},
      {"measurement": "GI50", "setting": "[5]", "result": 38, "unit": "µM"},
      {"measurement": "GI50", "setting": "[2]", "result": 1.62, "unit": "µM"},
      {"measurement": "CC50", "setting": "[2]", "result": 63.1, "unit": "µM"},
      {"measurement": "GI50", "setting": "[3]", "result": 2.57, "unit": "µM"}
    ]},
    {"compound": "COc1cc2c(cc1C)NC(=O)/C2=C/c1cccc(/C=C2/C(=O)Nc3cc(C)c(OC)cc32)n1", "values": [
      {"measurement": "GI50", "setting": "[4]", "result": 52.5, "unit": "µM"},
      {"measurement": "GI50", "setting": "[1]", "result": 79.4, "unit": "µM"},
      {"measurement": "GI50", "setting": "[10]", "result": 33.9, "unit": "µM"},
      {"measurement": "GI50", "setting": "[11]", "result": 83.2, "unit": "µM"},
      {"measurement": "IC50", "setting": "[6]", "result": "> 117", "unit": "µM"},
      {"measurement": "GI50", "setting": "[7]", "result": 89.1, "unit": "µM"},
      {"measurement": "Activity", "setting": "HEL", "result": "Active"},
      {"measurement": "GI50", "setting": "[12]", "result": 49, "unit": "µM"},
      {"measurement": "IC50", "setting": "[8]", "result": "> 117", "unit": "µM"},
      {"measurement": "GI50", "setting": "[5]", "result": 4.37, "unit": "µM"},
      {"measurement": "CC50", "setting": "[5]", "result": 91.2, "unit": "µM"},
      {"measurement": "TGI", "setting": "[5]", "result": 60.3, "unit": "µM"},
      {"measurement": "Activity", "setting": "Mo7e", "result": "Active"},
      {"measurement": "GI50", "setting": "[2]", "result": 74.1, "unit": "µM"},
      {"measurement": "TGI", "setting": "[2]", "result": 93.3, "unit": "µM"},
      {"measurement": "GI50", "setting": "[3]", "result": 89.1, "unit": "µM"},
      {"measurement": "Activity", "setting": "B1647", "result": "Active"}
    ]},
    {"compound": "O=C1Nc2ccccc2/C1=c1/[nH]c(=O)/c(=C2/C(=O)Nc3ccccc32)[nH]c1=O", "values": [
      {"measurement": "GI50", "setting": "[4]", "result": 83.2, "unit": "µM"},
      {"measurement": "GI50", "setting": "[11]", "result": 85.1, "unit": "µM"},
      {"measurement": "GI50", "setting": "[7]", "result": 74.1, "unit": "µM"},
      {"measurement": "GI50", "setting": "[2]", "result": 85.1, "unit": "µM"},
      {"measurement": "GI50", "setting": "[3]", "result": 97.7, "unit": "µM"}
    ]}
  ]
}
